The list is not random: actives were taken first. Their share in the collection is about 1.5%.
CCR6 antag: CCR6 (human) receptor antagonism; P51684; 0.49% of 340,000 active; CHO-K1 CCR6 PathHunter beta-arrestin, luminescence, CCL20-stimulated; inhibition, % at 20 µM;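 active means compounds whose inhibition of the agonist-driven luminescence signal at 20 µM reaches about 50%, limit read from the data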;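 further: cells stimulated with CCL20 at 14 nM final; plate controls were DMSO with CCL20 for no effect and DMSO without agonist for full effect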
EBI2 antag: EBI2 (human) antagonism; 0.81% of 360,000 active; EBI2 beta-arrestin recruitment, luminescence, 7a,25-OHC stimulated; P32249; inhibition, % at 5 µM; in the data active means inhibition above about 38%;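 further: enzyme fragment complementation signal reports receptor beta-arrestin coupling in cells; 0% = agonist plus DMSO wells and 100% = wells without agonist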
APJ ag: agonists of human APJ apelin receptor; P35414; CHO-K1 APJ PathHunter beta-arrestin, luminescence; 0% DMSO wells, 100% apelin; activation, % at 20 µM; 0.11% of 330,000 active; AID 2520;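 active means activation more than six SD over the plate average, tested at 20 µM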;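 further: 0% = DMSO alone and 100% = apelin-13 at 10 nM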
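Material: engineered CHO-K1 APJ arrestin reporter cells; amount: 1000 CHO-K1 reporter cells seeded per well; incubation: compound stimulation 90 min at 25 °C, detection 60 min; signal: luminescent beta-gal fragment complementation, chemiluminescent substrate; read-out basis: APJ agonist activity; controls: DMSO-only wells as negative, 10 nM Apelin-13 as positive control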
APJ antagonist: blocks the human apelin receptor APJ. CHO-K1 APJ beta-arrestin complementation, luminescence. inhibition, % at 20 µM. 0.32% of 330,000 active. AID 2521;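 active means inhibition above about 40% at 20 µM, limit read from the data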;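 further: cells challenged with 10 nM apelin-13 agonist together with compound; plate controls were apelin-13 plus DMSO wells for no effect and DMSO wells lacking apelin-13 for full effect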
CXCR6 inh: blocks human CXCR6 beta-arrestin recruitment; CHO-K1 PathHunter CXCR6 beta-arrestin, luminescence; inhibition, % at 20 µM; 0.36% of 360,000 active; in the data active means inhibition above about 34%, passing the limit was not always enough;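 further: antagonist mode with CXCL16 agonist at 10 nM final; 0% = 10 nM CXCL16 with DMSO and 100% = unstimulated wells without agonist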
Target sequence (O00574 whole entry, looked up): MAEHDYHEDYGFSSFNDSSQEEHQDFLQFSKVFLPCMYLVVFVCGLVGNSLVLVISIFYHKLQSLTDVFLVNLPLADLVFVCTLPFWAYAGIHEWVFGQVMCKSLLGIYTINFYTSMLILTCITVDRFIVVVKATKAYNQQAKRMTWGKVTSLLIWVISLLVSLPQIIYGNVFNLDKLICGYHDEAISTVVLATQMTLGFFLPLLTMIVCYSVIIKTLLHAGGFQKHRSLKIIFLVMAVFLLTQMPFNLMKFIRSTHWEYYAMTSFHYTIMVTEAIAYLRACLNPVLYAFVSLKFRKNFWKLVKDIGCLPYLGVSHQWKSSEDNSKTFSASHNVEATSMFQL
The depositor's hits bear a star.

What do the screens show for `O=C(/C=C/c1cccc(Cl)c1)c1nc2ccccc2[nH]1`?
CCR6 antag: 31.9; EBI2 antag: 55.9*; APJ ag: 0.0; APJ antagonist: 7.7; CXCR6 inh: 8.9

What do the screens show for `SC(COCc1ccccc1)CN1CCN(Cc2ccc3c(c2)OCO3)CC1` (centres undefined)?
CCR6 antag: 63.5*; EBI2 antag: 9.8; APJ ag: -2.8; APJ antagonist: -9.0; CXCR6 inh: 26.0

Results for O=C(N/N=C/c1cn(-c2ccccc2)nc1-c1cccs1)c1ccncc1 ?
CCR6 antag: 53.3*; EBI2 antag: 8.2; APJ ag: -0.1; APJ antagonist: -14.0; CXCR6 inh: 8.3

What do the screens show for `CCC(C)NC(=O)C1CCN(S(=O)(=O)c2ccc(-n3cnnn3)cc2)CC1` (centres undefined)?
CCR6 antag: -2.1; EBI2 antag: -0.3; APJ ag: -3.2; APJ antagonist: 15.3; CXCR6 inh: -1.5

How did CN1C(=O)/C(=C/c2ccc(O)c([N+](=O)[O-])c2)NC1=S do in these assays?
CCR6 antag: 48.3; EBI2 antag: 14.1; APJ ag: -10.2; APJ antagonist: 44.8*; CXCR6 inh: 23.8

How did CCN1C(=O)/C(=C/C=C2/Sc3ccc4ccccc4c3N2CCO)SC1=S do in these assays?
CCR6 antag: 51.0*; EBI2 antag: 12.3; APJ ag: -3.5; APJ antagonist: 27.0; CXCR6 inh: 9.1

How did COc1cccc(CNC(=O)N2CCN(S(=O)(=O)c3ccc(C)cc3)CC2)c1 do in these assays?
CCR6 antag: 10.9; EBI2 antag: -3.8; APJ ag: -4.5; APJ antagonist: -28.6; CXCR6 inh: -4.2

Results for O=C(NCC(c1ccco1)N1CCN(c2ccccc2F)CC1)c1cccs1 (centres undefined) ?
CCR6 antag: 5.7; EBI2 antag: 6.5; APJ ag: -5.1; APJ antagonist: -7.4; CXCR6 inh: -1.4

What do the screens show for `CCCCCCCCCCCCC/C=C/[C@@H](O)[C@@H](N)CO`?
CCR6 antag: 66.7*; EBI2 antag: 10.2; APJ ag: -5.0; APJ antagonist: 21.7; CXCR6 inh: 15.9

How did O=C(/C(=C/c1ccc(Cl)cc1)c1nc2ccccc2[nH]1)c1ccccc1 do in these assays?
CCR6 antag: 17.8; EBI2 antag: 50.3*; APJ ag: -1.1; APJ antagonist: 14.6; CXCR6 inh: 11.5

How did CC1=NN(C(=O)c2ccc(Cl)cc2)C(O)(c2ccccc2)C1 (centres undefined) do in these assays?
CCR6 antag: 55.0*; EBI2 antag: 1.1; APJ ag: -5.3; APJ antagonist: 15.2; CXCR6 inh: 17.5

Results for C[C@H](NC(=O)c1ncn2c1C(=O)N[C@@H](C)C2)C(=O)OC(C)(C)C ?
EBI2 antag: -6.6; CXCR6 inh: 3.1

How did COC(=O)c1ccc(C)c(NC(=O)CCn2[nH]c(=O)ccc2=O)c1 do in these assays?
CCR6 antag: 2.8; EBI2 antag: -3.4; APJ ag: 3.1; APJ antagonist: 12.0; CXCR6 inh: -4.3

Results for CC(C)(C)OC(=O)C[C@@H]1C/C=C\C[C@H](CC(=O)NCCO)C(=O)N2CCC[C@@H]2COC1=O ?
CCR6 antag: 8.3; EBI2 antag: 3.0; APJ ag: -2.2; APJ antagonist: -4.1; CXCR6 inh: -1.9

What do the screens show for `Cc1ccc(-c2cnc3c(Nc4cccc(OC(F)(F)C(F)F)c4)nccn23)cc1`?
EBI2 antag: 37.0; CXCR6 inh: 0.3

How did O=C(O)C1CC=C(Cl)CC1C(=O)NC1CCCCC1 (centres undefined) do in these assays?
CCR6 antag: 6.6; EBI2 antag: -0.7; APJ ag: 3.5; APJ antagonist: 14.8; CXCR6 inh: 1.0

What do the screens show for `Cc1ccc(NC(=S)NNc2ccc([N+](=O)[O-])cc2S(=O)(=O)Nc2ccccc2C(=O)O)cc1C`?
CCR6 antag: 68.3*; EBI2 antag: 1.9; CXCR6 inh: 33.3

Results for CCOC(=O)Cn1ncc2c(=O)oc3ccccc3c21 ?
CCR6 antag: 7.1; EBI2 antag: -1.0; APJ ag: -5.9; APJ antagonist: 9.4; CXCR6 inh: 5.2

Results for O=C(CNc1ccc(Cl)cc1)c1ccc(Br)cc1 ?
CCR6 antag: 61.9*; EBI2 antag: 31.7; APJ ag: -12.5; APJ antagonist: 82.7*; CXCR6 inh: 37.9

How did O=C(Nc1cccc(C(F)(F)F)c1)Oc1ccc(Cl)c2cccnc12 do in these assays?
CCR6 antag: 77.0*; EBI2 antag: 5.1; CXCR6 inh: 59.7*

What do the screens show for `Cc1ccc(O)c(N=Nc2nccs2)c1`?
EBI2 antag: 5.6; APJ ag: -9.2; APJ antagonist: -31.4; CXCR6 inh: 52.1*

Results for CCOC(=O)c1ccc(N/N=C/c2cc(Br)cc([N+](=O)[O-])c2O)cc1 ?
CCR6 antag: 60.0*; EBI2 antag: 20.5; APJ ag: -5.9; APJ antagonist: 18.8; CXCR6 inh: 52.5*

How did Cc1ccc(S(=O)(=O)N2CCCCC2)cc1NC(=O)Cn1ncc(Cl)c(Cl)c1=O do in these assays?
CCR6 antag: 13.0; EBI2 antag: 63.3*; APJ ag: 0.5; APJ antagonist: -2.5; CXCR6 inh: 23.7

What do the screens show for `CC(C)N1C(=O)C(Cc2nc3ccccc3c(=O)n2-c2ccccc2)c2ccccc21` (centres undefined)?
CCR6 antag: 21.0; EBI2 antag: 11.8; APJ ag: -3.1; APJ antagonist: 19.0; CXCR6 inh: 3.8

What do the screens show for `O=C(NCc1cccnc1)/C(=C\c1ccc(-c2ccc(Br)cc2)o1)S(=O)(=O)c1ccccc1`?
CCR6 antag: 49.3; EBI2 antag: 61.7*; APJ ag: -2.1; APJ antagonist: 23.9; CXCR6 inh: 24.9

How did Cc1ccc2[nH]c(C(=O)N3CCCC(Nc4ccc(F)cc4)C3)cc2c1 (centres undefined) do in these assays?
CCR6 antag: 6.7; EBI2 antag: 23.9; APJ ag: -3.2; APJ antagonist: -4.9; CXCR6 inh: -7.5

How did O=C1NC(=S)S/C1=C/c1ccc(N2CCOCC2)o1 do in these assays?
CCR6 antag: 61.6*; EBI2 antag: -0.4; APJ ag: -0.8; APJ antagonist: -0.5; CXCR6 inh: 19.9

Results for Oc1c(Cl)cc(CN2CCCCC2)c2cccnc12 ?
EBI2 antag: 4.8; APJ ag: -8.3; APJ antagonist: 24.6; CXCR6 inh: 49.3*

Results for O=C(Oc1c(Cl)cc(Cl)c2cccnc12)c1cccs1 ?
CCR6 antag: 27.8; EBI2 antag: 14.7; APJ ag: -2.8; APJ antagonist: 3.8; CXCR6 inh: 33.9

How did N#CC(C#N)=C1C=CC=CN1/C(=C\c1ccccc1)C(=O)c1cccs1 do in these assays?
CCR6 antag: 87.2*; EBI2 antag: -10.1; APJ ag: -3.5; APJ antagonist: 24.0; CXCR6 inh: 9.0

How did Cc1ccc(C)c(N2CCN(C(=O)c3cc4ccccn4n3)CC2)c1 do in these assays?
CCR6 antag: 7.6; EBI2 antag: 57.8*; APJ ag: 1.0; APJ antagonist: 5.2; CXCR6 inh: 4.1
